High-throughput results as filed in PubChem.
MrgX1 allo act – positive allosteric modulators of MrgX1, primary screen, HEK293 cells, Fluo-4 calcium flux; Mas-related G-protein coupled receptor member X1 (Homo sapiens), Q96LB2; FDSS; active compounds read high; B-score at 10 µM; 310,000 compounds, 0.63% hits; AID 588675, 2011;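 active = plate-corrected calcium response at least 3 library SD above typical, normal starting fluorescence, not activating the receptor alone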;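 note: compound read alongside a low EC10 to EC30 dose of BAM8-22 agonist; peak minus trough fluorescence over baseline measured at the second addition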
Target sequence (Q96LB2 whole entry, looked up): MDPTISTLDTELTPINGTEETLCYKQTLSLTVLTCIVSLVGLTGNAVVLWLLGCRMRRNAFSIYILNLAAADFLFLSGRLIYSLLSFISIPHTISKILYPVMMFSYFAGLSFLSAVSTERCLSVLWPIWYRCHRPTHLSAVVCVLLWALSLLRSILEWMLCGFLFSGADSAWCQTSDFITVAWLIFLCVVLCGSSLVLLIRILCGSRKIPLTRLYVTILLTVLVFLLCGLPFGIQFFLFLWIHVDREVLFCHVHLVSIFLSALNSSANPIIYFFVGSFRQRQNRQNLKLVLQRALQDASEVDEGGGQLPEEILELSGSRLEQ
MrgX1 ag – agonists of human MrgX1 receptor, primary screen, HEK293 cells, Fluo-4 calcium flux | Mas-related G-protein coupled receptor member X1 (Homo sapiens), Q96LB2 | Fluo-4 calcium fluorescence, agonist mode; active compounds read high | B-score at 10 µM | 310,000 compounds, 0.44% hits | AID 588627, 2011;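 active = calcium response B-score plate-corrected fluorescence ratio at least 3 library SD, with starting fluorescence B-score inside 5 SD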
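Material – MrgX1-expressing HEK293 cells · Input – 15,000 cells seeded per well · Dosing – compound as first of three additions · Times – overnight seeding, then 1 h dark dye loading · Measured by – kinetic Fluo-4 NW fluorescence of intracellular calcium · Read-out – B-scored fluorescence response ratio · Benchmarks – positive and negative control wells on each plate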
RGS4 inh – RGS4 inhibitors, primary screen, cell-based, HEK293 M3R inducible RGS4, calcium flux; Regulator of G-protein signaling 4 (Homo sapiens), P49798; Fluo-4 calcium flux; active compounds read high; triggered by carbachol at its EC20; B-score at 10 µM; 310,000 compounds, 0.45% hits; AID 463165, 2010;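 active = B-score, a plate-corrected calcium signal, over three deviations above library mean, with baseline fluorescence within five deviations of library mean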;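 note: RGS4 expression induced by doxycycline in cells with stable M3 receptor; B-score is computed from the integrated fluorescence ratio over baseline after carbachol; higher B-score means a larger calcium signal and so more RGS4 inhibition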
Target sequence (P49798 whole entry, looked up): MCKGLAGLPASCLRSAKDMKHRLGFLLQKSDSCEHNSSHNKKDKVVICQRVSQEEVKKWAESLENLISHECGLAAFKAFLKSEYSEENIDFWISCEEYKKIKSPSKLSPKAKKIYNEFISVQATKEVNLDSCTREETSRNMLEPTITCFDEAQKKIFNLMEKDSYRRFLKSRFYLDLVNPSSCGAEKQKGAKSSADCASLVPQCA
MrgX1 antagonist – antagonists of human MrgX1 receptor, primary screen, HEK293 cells, Fluo-4 calcium flux; Mas-related G-protein coupled receptor member X1 (Homo sapiens), Q96LB2; BAM8-22 antagonism; active compounds read low; B-score at 10 µM; 310,000 compounds, 1.3% hits;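 active = calcium-response B-score plate-corrected more than 3 library SD below zero, starting fluorescence within 5 deviations, no agonist response on first addition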;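 note: peak minus trough fluorescence over baseline after final BAM8-22 challenge near maximal dose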
RGS4 pot – RGS4 potentiators or activators, primary screen, cell-based, HEK293 M3R inducible RGS4, calcium flux; AID 463111, 2010; B-score at 10 µM; 310,000 compounds, 0.92% hits; carbachol calcium flux Fluo4; active compounds read low;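 active = B-score of the integrated calcium signal more than 4 SD below the library mean, with starting fluorescence not abnormally high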;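 note: negative B-score means reduced calcium response which marks RGS4 activation or potentiation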
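Test system: HEK293 cells with stable M3R and inducible RGS4; also added: carbachol at ECmax as muscarinic agonist stimulus; schedule: dye loading 30 min 37 °C, buffer rest 30 min RT; technique: kinetic calcium fluorescence imaging with Fluo4-AM dye, 2 µM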
MrgX1 antag conf – MrgX1 receptor antagonists, duplicate retest, confirmation, HEK293 cells, Fluo-4 calcium flux | shares compounds with MrgX1 antagonist | BAM8-22 calcium flux; active compounds read low | remaining BAM8-22 calcium response % of control (active compounds read low), % at 10 µM | 2,300 compounds, 19% hits;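 active = remaining agonist calcium response no higher than 100% minus 3 SD of agonist-only control wells, with starting fluorescence near control levels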;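 note: agonist BAM8-22 given at a near maximal EC90 to ECmax level; peak minus minimum fluorescence divided by baseline after agonist addition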
HEK293 Ca flux – nonspecific calcium signal in parental HEK293, confirmation, counter-screen for MrgX1 antagonist project, parental HEK293 cells, Fluo-4 calcium flux; 4,000 compounds, 2% hits; shares compounds with MrgX1 antagonist; AID 624111, 2012; fluorescence ratio F(max-min)/F0 at 10 µM; Fluo-4 calcium fluorescence, FDSS;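 active = duplicate-averaged calcium fluorescence ratio at least three times the standard deviation of buffer wells, a nonspecific response in parental cells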
HEK293 Ca counter – calcium response in parental HEK293 cells, primary screen, counter-screen for MrgX1 allosteric activator project, cell-based, Fluo-4 calcium flux, duplicate. shares compounds with MrgX1 antagonist. Fluo-4 fluorescence ratio; active compounds read high. fluorescence ratio F(max-min)/F0 at 10 µM. 4,000 compounds, 0.4% hits. AID 624114, 2012;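 active = calcium fluorescence ratio, averaged over duplicates, at least 3 SD of the buffer-well ratio, meaning a nonspecific response in receptor-free cells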;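 note: untransfected parental HEK293 lacking MrgX1 used as counterscreen for MrgX1 allosteric activators; fluorescence change taken during the second addition on a kinetic imager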
HEK293 Ca cntr2 – calcium response in parental HEK293 cells, primary screen, counter-screen for MrgX1 agonist project, cell-based, Fluo-4 calcium flux, duplicate, agonist mode. fluorescence ratio F(max-min)/F0 at 10 µM. shares compounds with MrgX1 antagonist. Fluo-4 calcium fluorescence (FDSS); active compounds read high. 4,000 compounds, 8.7% hits;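 active = calcium fluorescence ratio at least three times the spread of buffer wells, meaning a non-specific response in parental cells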
Numbers stand for hits; 0 = inactive; - = no result shown. In the library only some 3.5% were active in any assay of this set; here they are far more common.

SMILES	MrgX1 allo act	MrgX1 ag	RGS4 inh	MrgX1 antagonist	RGS4 pot	MrgX1 antag conf	HEK293 Ca flux	HEK293 Ca counter	HEK293 Ca cntr2
CC1CCN(C(=O)C2CCC(CNS(=O)(=O)c3cccc4cccnc34)CC2)CC1 (configuration not stated)	0	0	0	-5.3	0	0	0	0	0
Cn1c(=O)c2[nH]c(SCC(=O)c3ccc(F)cc3)nc2n(C)c1=O	0	0	0	0	0	-	-	-	-
O=C(NCCc1ccncc1)Nc1cccc(Cl)c1	0	0	0	-4.6	0	0	0	0	0
CN(C)C(CNc1ncccn1)c1ccccc1 (configuration not stated)	0	0	0	0	0	-	-	-	-
CCCn1nc2cc(C(=O)NCc3ccc(OC)cc3)ccc2c1OCC	0	0	0	-5	0	0	0	0	0
Cc1ccccc1C(=O)N(Cc1nc2ccccc2c(=O)[nH]1)C1CCCC1	0	0	0	0	0	-	-	-	-
CN(C(=O)COC(=O)c1cccc(S(=O)(=O)N2CCCCC2)c1)C1CCS(=O)(=O)C1 (configuration not stated)	0	0	0	-6	0	0	0	0	0
Cn1c(CNc2ccccc2)nc2ccccc21	0	0	0	-6.93	0	84.9%	0	0	0
Cc1ccc(Cn2nc(C)c(NC(=O)c3nn(C)cc3Cl)c2C)cc1	0	0	0	-10	0	0	0	0	0
CC(C)c1ccc(CCNC(=O)CSC(=S)N2CCCC2)cc1	0	0	0	0	0	-	-	-	-
C=CCOC(=O)C1=C(C)N(C)C(=O)NC1c1cc2c(cc1Br)OCO2 (configuration not stated)	0	0	0	-4.7	0	85%	0	0	0
CC(=O)c1cc2c(cc1NC(=O)CSc1nc3ccccc3[nH]1)OCO2	0	0	0	-6.6	0	75%	0	0	0
COc1cc(/C=C2/SC(=O)NC2=O)ccc1OC(=O)c1ccco1	0	0	0	0	0	-	-	-	-
O=C1CC(NS(=O)(=O)c2cccnc2)CN1c1cccc(F)c1 (configuration not stated)	0	0	0	0	0	-	-	-	-
CC(C)n1cc(/C(N)=N/O)c(=O)n(Cc2ccccc2)c1=O	0	0	0	0	0	-	-	-	-
CNC(=O)CSc1nnc(-c2cccnc2)n1-c1ccc(C)cc1	0	0	0	-5.6	0	0	0	0	0
CC(=O)N1CCN(S(=O)(=O)c2cccc(C(=O)Nc3ccccc3N3CCCC3)c2)CC1	0	0	0	0	0	-	-	-	-
OC(CN1CCCCCC1)CN(c1ccccc1)c1ccccc1 (configuration not stated)	0	0	0	0	0	-	-	-	-
CC(C)N(Cc1ccccc1)C(=O)C1CCN(c2ncnc3c2nc2n3CCCCC2)CC1	0	0	0	-4.8	0	0	0	0	57
O=C(NCCc1ccccc1)NC(Cc1ccccc1)C(=O)O (configuration not stated)	0	0	0	0	0	-	-	-	-
O=C(COc1cc(Cl)ccc1Cl)Nc1nnc(C2CC2)s1	0	0	0	-4.6	0	0	0	0	0
COc1cc(NC(=O)c2cc3ccccc3cc2O)c(OC)cc1Cl	0	0	0	0	0	-	-	-	-
O=C(CCn1cnc2ccccc2c1=O)Nc1ccc(S(=O)(=O)N2CCCC2)cc1	0	0	0	0	0	-	-	-	-
